Laboratory results: ChEMBL document CHEMBL1155884, “Sinulodurins A and B, antiproliferative and anti-invasive diterpenes from the soft coral Sinularia dura” (J Nat Prod, 2008)
Active and inactive are the calls of the source. The calls are words filed in the database; no cut-off is given here.

Tests used:
Candida albicans = test: Antimicrobial activity against Candida albicans up to 50 ug/mL; type: functional, organism-based
Escherichia coli = test: Antimicrobial activity against Escherichia coli up to 50 ug/mL; type: functional, organism-based
Pseudomonas aeruginosa = test: Antimicrobial activity against Pseudomonas aeruginosa up to 50 ug/mL; type: functional, organism-based
Cryptococcus neoformans = test: Antimicrobial activity against Cryptococcus neoformans up to 50 ug/mL; type: functional, organism-based
[1] = system: Mycobacterium intracellulare; test: Antimicrobial activity against Mycobacterium intracellular up to 50 ug/mL; type: functional, organism-based
Aspergillus fumigatus = test: Antimicrobial activity against Aspergillus fumigatus up to 50 ug/mL; type: functional, organism-based
Staphylococcus aureus = test: Antimicrobial activity against methicillin-resistant Staphylococcus aureus up to 50 ug/mL; type: functional, organism-based
Vero = test: Cytotoxicity against african green monkey Vero cells; type: cell-based; settings: chlorocebus sabaeus
[2] = Antiproliferative activity against mouse +SA cells assessed as cell viability after 4 days by MTT assay; type: functional, cell-based; settings: 96 h
Summary of the method: (§1)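 Highly malignant +SA mouse mammary epithelial cells kept in serum-free medium with 10 ng/mL EGF and 10 µg/mL insulin as mitogens. Seeded 5 × 10^4 cells/well, 6 wells/group, fed medium with compound at 0.01-1000 µM. Viable cell number determined by MTT colorimetric assay after 4 days in culture, compared against vehicle control.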

+SA cell [3] = test: Antiproliferative activity against mouse +SA cells assessed as cell viability at 30 uM after 4 days by MTT assay; type: functional, cell-based; summary of the method: as §1
Homo sapiens [4] = species on record: Homo sapiens; test: Antiinvasive activity against human PC-3M-CT+ cells at 25 uM after 48 hrs by spheroid disaggregation assay; type: functional, cell-based
Summary of the method: (§2)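 Spheroids formed from 5 × 10^4 cells/mL in serum-free RPMI 1640 rocked in low-attachment wells at 37 °C for 2 days (150-300 µm, ~4 × 10^4 cells each). Single spheroid placed on ECM-coated well in serum-free medium, t=0 set 1 h after plating. Photographed at t=0, cultured 48 h at 37 °C, fixed, Diff-Quik stained. Migration diameter measured by micrometer minus initial diameter; given as average percent increase in surface area.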

Homo sapiens [5] = species on record: Homo sapiens; test: Antiinvasive activity against human PC-3M-CT+ cells at 50 uM after 48 hrs by spheroid disaggregation assay; type: functional, cell-based; summary of the method: as §2
Homo sapiens [6] = species on record: Homo sapiens; test: Antiinvasive activity against human PC-3M-CT+ cells at 100 uM after 48 hrs by spheroid disaggregation assay; type: functional, cell-based; summary of the method: as §2
Homo sapiens [7] = species on record: Homo sapiens; test: Antiinvasive activity against human PC-3M-CT+ cells at 200 uM after 48 hrs by spheroid disaggregation assay; type: functional, cell-based; summary of the method: as §2
+SA cell [8] = test: Antiproliferative activity against mouse +SA cells assessed as cell viability at 20 uM after 4 days by MTT assay; type: functional, cell-based; summary of the method: as §1

Structure (SMILES)	Activity (Candida albicans)	Activity (Escherichia coli)	Activity (Pseudomonas aeruginosa)	Activity (Cryptococcus neoformans)	Activity [1]	Activity (Aspergillus fumigatus)	Activity (Staphylococcus aureus)	Activity (Vero)	IC50 [2]	Activity (+SA cell [3])	Activity (Homo sapiens [4])	Activity (Homo sapiens [5])	Activity (Homo sapiens [6])	Activity (Homo sapiens [7])	Activity (+SA cell [8])
C=C1C=C2[C@@H](C[C@@H]1O)[C@@H](C)CC[C@@H]2[C@@H](C)CCC=C(C)C	inactive	inactive	inactive	inactive	inactive	inactive	inactive	Not Active	–	–	–	–	–	–	–
C=C1C=C2[C@H](CC1)[C@@H](C)CC[C@@H]2[C@@H](C)CCC=C(C)C	inactive	inactive	inactive	inactive	inactive	inactive	inactive	Not Active	–	–	–	–	–	–	–
CC(C)=CCC/C(C)=C/CC/C(C)=C/CC[C@]1(C)CCc2cc(O)cc(C)c2O1 [DELTA-TOCOTRIENOL]	–	–	–	–	–	–	–	–	7 µM	–	–	–	–	–	–
C=C1C=C2[C@@H](CC1)[C@H](C)[C@H](OC(C)=O)C[C@H]2[C@H](C)C(OC(C)=O)C(=O)C=C(C)C (stereo partly drawn) [SINULODURIN A]	inactive	inactive	inactive	inactive	inactive	inactive	inactive	Not Active	–	Active	Active	Active	Active	Active	–
C=C1C=C2[C@@H](CC1)[C@H](C)CC[C@H]2[C@H](C)C(OC(C)=O)C(=O)C=C(C)C (stereo partly drawn) [SINULODURIN B]	inactive	inactive	inactive	inactive	inactive	inactive	inactive	Not Active	–	–	Active	Active	Active	Active	Active
